From PubChem
This is a sample that favours compounds with a hit; in the whole collection about 2.8% have one here.
EP2 modulator: EP2 receptor modulators, cAMP readout, primary screen, cell-based, HTRF cAMP, PGE2 stimulation; Prostaglandin E2 receptor EP2 subtype (Homo sapiens), P43116; EP2-expressing cells, cAMP HTRF FRET, PGE2 co-stimulation; induction, % at 25 µM; 260,000 compounds, 0.83% hits;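 active = compounds whose cAMP rise, as percent of the full-agonist control response, exceeds 60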;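 also: rat C6 glioma line stably carrying human EP2 under a CMV promoter; the protocol text gives 20 µM as final concentration; 100% = response of wells given 1 µM PGE2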
NPY1 pot ag: NPY-Y1 receptor potentiators or agonists, primary screen, cell-based; NPY-Y1 expressing cells, potentiator/agonist activation; Neuropeptide Y receptor type 1 (Homo sapiens), P25929; 220,000 compounds, 0.37% hits; activation, % at 3.6 µM; in the data active = activation above about 33%, passing the limit was not always enough;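 also: cells stimulated with NPY at EC10 then isoproterenol at EC100; 0% = low agonist plus stimulus and 100% = saturating agonist plus stimulus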
NPY2 pot ag: NPY-Y2 potentiators or agonists, primary screen, cell-based; Neuropeptide Y receptor type 2 (Homo sapiens), P49146; cells expressing NPY-Y2, potentiator/agonist read-out; activation, % at 3.6 µM; 220,000 compounds, 0.45% hits; AID 1359, 2008; in the data active = activation above about 27%;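 also: cells stimulated with NPY near EC25 plus isoproterenol at EC100; 0% = vehicle plus submaximal agonist and 100% = vehicle plus saturating agonist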
Target sequence (P49146 whole entry, looked up): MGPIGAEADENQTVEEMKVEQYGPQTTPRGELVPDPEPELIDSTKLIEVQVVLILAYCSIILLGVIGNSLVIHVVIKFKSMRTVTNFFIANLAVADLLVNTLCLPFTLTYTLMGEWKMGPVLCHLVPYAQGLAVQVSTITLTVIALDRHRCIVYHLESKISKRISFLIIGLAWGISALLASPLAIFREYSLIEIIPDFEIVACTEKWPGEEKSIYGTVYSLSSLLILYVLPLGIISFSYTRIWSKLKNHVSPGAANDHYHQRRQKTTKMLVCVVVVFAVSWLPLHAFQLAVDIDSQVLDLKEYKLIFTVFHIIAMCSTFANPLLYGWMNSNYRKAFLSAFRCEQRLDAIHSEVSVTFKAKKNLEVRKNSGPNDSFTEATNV
PGE2 EP2 inh: human EP2 receptor antagonists, primary screen, TR-FRET cAMP, C6 glioma cells. C6 glioma cells expressing human EP2; cells stimulated with saturating PGE2. inhibition, % at 25 µM. 260,000 compounds, 0.52% hits. AID 1422, 2008;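 active = percent inhibition above 40 after rounding to a whole number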;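 also: rat C6 glioma host cells with rolipram phosphodiesterase inhibitor present; the protocol text gives 20 µM as final concentration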
NPY-Y1 antag: NPY-Y1 receptor antagonists, primary screen, cell-based | Neuropeptide Y receptor type 1 (Homo sapiens), P25929 | HEK293-CNG Y1 cells, membrane potential fluorescence; NPY at EC95, then isoproterenol | inhibition, % at 3.6 µM | 200,000 compounds, 1% hits | AID 1040, 2008;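 active = inhibition above the campaign mean inhibition of all tested compounds plus 3 SD, cut at about 20% in these data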;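 also: 0% = DMSO wells given NPY plus isoproterenol and 100% = isoproterenol alone without NPY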
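Assay system: HEK293 cells with Y1 receptor plus CNG channel | Probe or stimulus: NPY (25 nM), isoproterenol (1 µM), Ro 20-1724 (25 µM) | Timing: Compound incubation 1 h at room temperature, readout 45 min post-stimulation | Measured by: Membrane-potential fluorescent dye readout | Benchmarks: High control isoproterenol alone, low control NPY with isoproterenol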
NPY-Y2 confirm: NPY-Y2 potentiators or agonists, confirmation, cell-based; shares compounds with NPY2 pot ag; cell-based NPY-Y2 potentiator/agonist assay; activation, % at 3.6 µM; 450 compounds, 20% hits; AID 1539, 2009; in the data active = activation above about 33%
NPY-Y1 potentiator: NPY-Y1 potentiators or agonists, counter-screen for NPY-Y2 potentiator project, cell-based, fluorescence; shares compounds with NPY2 pot ag; Y1 HEK293-CNG cells, membrane potential fluorescence; activation, % at 3.6 µM; 450 compounds, 20% hits; AID 1651, 2009; in the data active = activation above about 45%;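 also: cells stimulated with submaximal NPY then isoproterenol with phosphodiesterase inhibitor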
NPY-Y1 ag 2: NPY-Y1 direct agonists, selectivity assay for NPY-Y2 potentiator project, cell-based, fluorescence; shares compounds with NPY2 pot ag; HEK293 Y1-CNGC, membrane potential fluorescence, agonism; activation, % at 3.6 µM; 450 compounds, 37% hits;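 active = activation above the mean of DMSO-only control wells plus 3 SD, cut at about 18% in these data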;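 also: cells stimulated with 1 µM isoproterenol plus the PDE inhibitor Ro 20-1724; 0% = isoproterenol with DMSO and no NPY and 100% = 40 nM NPY; Y1 agonists lower the membrane potential dye signal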
CNGC inh: CNGC cAMP sensor activity inhibitors, counter-screen for NPY-Y2 potentiator project, cell-based, HEK293-CNG parental, membrane potential fluorescence; shares compounds with NPY2 pot ag; inhibition, % at 3.6 µM; isoproterenol cAMP; 450 compounds, 32% hits; AID 1703, 2009;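 active = inhibition above the control-well mean plus 3 SD of those wells, cut at about 22% in these data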;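 also: 0% = DMSO with isoproterenol and 100% = DMSO without isoproterenol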
Y2 agonist ctr: NPY-Y2 direct agonists, counter-screen for NPY-Y2 potentiator project, cell-based, fluorescence; shares compounds with NPY2 pot ag; 450 compounds, 56% hits; activation, % at 3.6 µM; HEK293 Y2/CNGC cells, membrane potential fluorescence, agonist mode;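 active = activation above the mean of solvent-only control wells plus 3 SD, cut at about 10% in these data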;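 also: cells stimulated by isoproterenol with no NPY added so direct agonism is tested; 0% = DMSO with isoproterenol alone and 100% = NPY at EC100 plus isoproterenol; agonism lowers probe fluorescence through less cAMP and CNG channel opening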
* = called active by the depositor.

`Cc1cc(Cl)n2nc(C)c(-c3ccc(Cl)cc3)c2n1` gave EP2 modulator 6, NPY1 pot ag 35, NPY2 pot ag 28*, PGE2 EP2 inh 16, NPY-Y1 antag -14, NPY-Y2 confirm 42*, NPY-Y1 potentiator 59*, NPY-Y1 ag 2 59*, CNGC inh 63* and Y2 agonist ctr 45*.
Screening O=C(c1ccc(Cl)cc1Cl)N1CCC(C(=O)N2CCc3ccccc3C2)CC1 returned EP2 modulator -10 and PGE2 EP2 inh 7.
`COc1ccc(NS(=O)(=O)c2cccc(NC(=O)c3ccc(Cl)nc3)c2)cc1` gave EP2 modulator -61, NPY1 pot ag -21, NPY2 pot ag 14, PGE2 EP2 inh 4 and NPY-Y1 antag 16.
Screening C=CCn1c(SC(C)CC)nc2c1c(=O)n(C)c(=O)n2C (stereo not drawn) returned EP2 modulator -2 and PGE2 EP2 inh 13.
For COc1cc(C(=O)N2CCn3cccc3C2C(C)C)c2ccccc2n1 (stereo not drawn) the results were EP2 modulator 43 and PGE2 EP2 inh 5.
